Screens deposited in PubChem BioAssay by several laboratories.
M1 agonist = agonists of M1 muscarinic receptor; 64,000 compounds, 3% hits; AID 626; B-score at 10 µM; CHO-M1 cells, Fluo-4 calcium fluorescence, agonist mode; stronger effect = higher value;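 active means fluorescence rise, raw or as B-score row- and column-corrected plate score, outside the 99.7% band of its plate's samples, either direction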
RORA act = activates the human nuclear receptor RORA; 65,000 compounds, 1.5% hits; AID 560; CHO-K1 Gal4-RORA LBD luciferase reporter, luminescence; percent increase over mock-subtracted basal signal; activation, % at 10 µM;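 active means activation above the mean of all tested compounds plus 3 SD, cut at about 49% in these data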;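 further: 0% = DMSO-treated RORA cells and 100% = added signal equal to DMSO minus mock-transfected cells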
M1 antag = antagonists of rat M1 muscarinic receptor | P08482 | CHO-M1 cells, Fluo-4 calcium, ACh EC80 antagonist mode; stronger effect = lower value | B-score at 10 µM | 64,000 compounds, 3.4% hits;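 active means calcium fluorescence response, raw or row-and-column corrected B-score, differing from the plate sample mean either way at a set confidence level, mostly lower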
Target sequence (P08482 whole entry, looked up): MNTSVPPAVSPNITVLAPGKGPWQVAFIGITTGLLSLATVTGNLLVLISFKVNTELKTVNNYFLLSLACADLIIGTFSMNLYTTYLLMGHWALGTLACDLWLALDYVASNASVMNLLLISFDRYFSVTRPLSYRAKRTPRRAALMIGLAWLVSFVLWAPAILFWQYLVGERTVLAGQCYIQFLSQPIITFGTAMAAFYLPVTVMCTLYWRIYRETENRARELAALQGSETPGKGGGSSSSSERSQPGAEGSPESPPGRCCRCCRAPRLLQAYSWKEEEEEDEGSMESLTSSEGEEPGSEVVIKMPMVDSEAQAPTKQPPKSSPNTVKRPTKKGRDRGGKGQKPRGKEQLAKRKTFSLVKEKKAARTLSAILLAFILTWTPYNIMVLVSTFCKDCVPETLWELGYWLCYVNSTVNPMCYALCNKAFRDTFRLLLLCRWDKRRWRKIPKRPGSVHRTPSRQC
SF-1 act = activators of human nuclear receptor SF-1. Q13285. CHO-K1 Gal4-SF-1 LBD luciferase reporter; % increase over DMSO SF-1-specific signal. activation, % at 10 µM. 65,000 compounds, 1.9% hits. AID 522;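 active means activation above the mean activation of all tested compounds plus 3 SD, cut at about 50% in these data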
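Assay system: CHO-K1 cells co-transfected with Gal4 DBD–human SF-1 LBD, 5xGal4 luciferase reporter / Input: 4,000 cells per well / Incubation: 20 h compound exposure at 37 °C after 1 h cell settling / Detection: SteadyLite luciferase luminescence / Control set: DMSO negative control and −SF1 background wells / Replication: one test per compound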
D1 mod = D1 dopamine receptor (human) allosteric modulation; P21728; HEK293 D1, CRE-luciferase, dopamine EC30 potentiation; actives deviate in either direction; 58,000 compounds, 5.9% hits; AID 641; B-score at 10 µM;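 active means luminescence count or its row- and column-corrected plate score outside the 99.7% band of the plate's sample wells, on either side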
HePTP inhibitor = human HePTP phosphatase inhibition; P35236; recombinant HePTP phosphatase activity, OD absorbance; inhibition, % at 20 µM; 110,000 compounds, 0.64% hits; in the data active means inhibition above about 50%;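 further: plate controls were vehicle for no effect and reference inhibitor for full effect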
M1 antag confirm = confirmation of rat M1 muscarinic receptor antagonists | 1,700 compounds, 43% hits | CHO-M1 cells, Fluo-4 calcium, ACh EC80 antagonism; stronger effect = lower value | shares compounds with M1 antag | calcium response (max-min fluorescence) at 10 µM;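 active means calcium response below the same-plate mean of wells given acetylcholine alone at its 80%-effect dose, minus 3 SD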;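 further: raw fluorescence intensity difference in arbitrary instrument units and not normalized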
mGluR4 antag = mGluR4 (human) activity, M1 antagonist secondary assay. shares compounds with M1 antag. CHO-mGluR4 calcium flux, Fluo-4 fluorescence, glutamate EC80; stronger effect = lower value. fluorescence response (max-min) at 10 µM. 1,700 compounds, 0.9% hits. AID 678;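 active means fluorescence response below the plate's average for near-maximal glutamate wells, less 3 SD of those wells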;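 further: raw unnormalized fluorescence span taken in the window right after glutamate addition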
Active calls of the source: *. The list is not random: actives were taken first. Their share in the collection is about 8.2%.

Screening CCN(CC)S(=O)(=O)c1cccc(C(=O)NC(C(=O)Nc2nnc(C3CC3)s2)C(C)C)c1 (stereo not drawn) returned M1 agonist -0.059, RORA act 2, M1 antag -2.6*, SF-1 act -3, HePTP inhibitor 5, M1 antag confirm 544 and mGluR4 antag 256.
For Cc1cc(C(=O)CSc2nncs2)c(C)n1-c1c(C)n(C)n(-c2ccccc2)c1=O the results were M1 agonist -2.4, RORA act -8, M1 antag -9.1*, SF-1 act 10, D1 mod 0.0048, HePTP inhibitor 8, M1 antag confirm 215* and mGluR4 antag 195.
COC(=O)c1cc2sccc2n1Cc1nc(-c2ccc(OC)cc2)oc1C was read as M1 agonist 0.23, RORA act -20, M1 antag -2.6*, SF-1 act -20, D1 mod 0.95, HePTP inhibitor 4, M1 antag confirm 508 and mGluR4 antag 232.
O=C(Cc1c(O)c2ccccc2[nH]c1=O)NC1CCCCCC1 was read as M1 agonist -0.28, RORA act -1, M1 antag -0.74, SF-1 act -22, D1 mod 0.14 and HePTP inhibitor 5.
COC(=O)c1ccc(C2c3c(n[nH]c3C)C(=O)N2c2ccc(C)cc2)cc1 (stereo not drawn) was read as M1 agonist -0.52, RORA act -4, M1 antag -1*, SF-1 act -21, D1 mod 0.03, HePTP inhibitor -9, M1 antag confirm 450* and mGluR4 antag 206.
For CCCN1C2CCCC1CC(NC(=O)c1ccccc1F)C2 (stereo not drawn) the results were M1 agonist -1.2, RORA act -10, M1 antag -3.7*, SF-1 act -2, D1 mod -2.1, HePTP inhibitor -12, M1 antag confirm 567 and mGluR4 antag 236.
For Cc1cc(C)n(C(=O)c2ccc(NC(=O)CC(C)C)cc2)n1 the results were M1 agonist -0.74, RORA act 0, M1 antag 1.1, SF-1 act -6, D1 mod -0.54 and HePTP inhibitor -12.
Cc1ccc(OCCN2CCN(C(=O)CCC(=O)Nc3nnc(C)s3)CC2)cc1 was read as M1 agonist -1.1, RORA act -5, M1 antag -0.77, SF-1 act -6, D1 mod -0.63 and HePTP inhibitor 14.
`c1coc(CNc2nc3ccccc3n2CCN2CCOCC2)c1` gave M1 agonist 0.076, RORA act 5, M1 antag -0.18, SF-1 act 4, D1 mod -0.71 and HePTP inhibitor 0.
Screening N#C/C(=C\c1ccco1)Sc1nc2ccccc2s1 returned M1 agonist 0.028, RORA act 17, M1 antag -0.41, SF-1 act 43, D1 mod 0.12 and HePTP inhibitor 1.
For CCc1ccccc1OCCCCN1CCCC1 the results were M1 agonist -0.67, RORA act 12, M1 antag -4.3*, SF-1 act 18, D1 mod -3.1*, HePTP inhibitor 4, M1 antag confirm 517 and mGluR4 antag 272.
Screening CCOC(=O)N1CCC(NC2CCCCCCC2)CC1 returned M1 agonist -0.23, RORA act -9, M1 antag -11*, SF-1 act -12, D1 mod -0.77, HePTP inhibitor 7, M1 antag confirm 100* and mGluR4 antag 219.
For CCn1nnnc1NCc1ccc(N2CCCC2)cc1 the results were M1 agonist -1.2, RORA act 1, M1 antag -17*, SF-1 act -12, D1 mod -0.21, HePTP inhibitor 1, M1 antag confirm 503* and mGluR4 antag 215.
For COc1ccc(OC)c(C2CC(=O)Nc3cc(OC)c(OC)c(OC)c32)c1 (stereo not drawn) the results were M1 agonist 0.35, RORA act -7, M1 antag -0.22, SF-1 act -7 and HePTP inhibitor 5.
For CCOc1ccc(C(=O)NCc2ccco2)cc1Br the results were HePTP inhibitor -4.
Cc1cc(-c2nnc3n2N=C(c2ccc(-c4ccccc4)cc2)CS3)n[nH]1 was read as M1 agonist -1, RORA act 2, M1 antag -0.63, SF-1 act -21 and D1 mod -0.3.
`O=C1CC(Cc2ccccc2)C(=O)N1CCCn1ccnc1` (stereo not drawn) gave M1 agonist 0.55, M1 antag -2.8*, D1 mod 0.4, HePTP inhibitor 2, M1 antag confirm 614 and mGluR4 antag 186.
For COCCNS(=O)(=O)c1ccc(SC)cc1 the results were M1 agonist -0.2, RORA act -2, M1 antag -3.2*, SF-1 act -2, D1 mod -0.48, HePTP inhibitor 6, M1 antag confirm 610 and mGluR4 antag 267.
`CC(C)Cn1cc(C(=O)NCC2CCCO2)c2c3ccccc3n(C)c2c1=O` (stereo not drawn) gave M1 agonist 1.6, RORA act 16, M1 antag -5.9*, SF-1 act -7, D1 mod 0.42, HePTP inhibitor 3, M1 antag confirm 577 and mGluR4 antag 212.
Screening CCC(=O)N1CCNC(=O)C1CC(=O)Nc1ccc(C)c(Cl)c1 (stereo not drawn) returned M1 agonist 0.62, RORA act -18, M1 antag -0.28, SF-1 act -5, D1 mod 0.34 and HePTP inhibitor -7.
CN(CCNC(=O)c1cc2c(=O)n(C)c3ccccc3c2n1C)Cc1ccccc1 was read as M1 agonist 0.56, RORA act 14, M1 antag -3.8*, SF-1 act 17, D1 mod 0.32, HePTP inhibitor 5, M1 antag confirm 512 and mGluR4 antag 208.
For Cn1c(CSCc2ccccc2Cl)nnc1SCC(=O)Nc1nccs1 the results were M1 agonist 0.047, RORA act -14, M1 antag 0.0071, SF-1 act 11, D1 mod 0.18 and HePTP inhibitor 6.
Oc1c(CN2CCN(c3ccccn3)CC2)cc(Cl)c2cccnc12 was read as M1 agonist -3.1, RORA act -60, M1 antag -1.9*, SF-1 act -67, D1 mod -1.5, HePTP inhibitor 9, M1 antag confirm 577 and mGluR4 antag 271.
`COc1ccc(S(=O)(=O)N2CCC(O)(c3ccc(Cl)cc3)CC2)cc1` gave M1 agonist 0.18, RORA act -11, M1 antag -3.8*, SF-1 act 6, D1 mod -1.3, HePTP inhibitor 4, M1 antag confirm 379* and mGluR4 antag 243.
